# NR2F2 inh: NR2F2 transcriptional activity inhibitors, primary screen, cell-based, luciferase reporter, HEK293T, luminescence; COUP transcription factor 2 (Homo sapiens), P24468; HEK293T NGFI-A luciferase reporter; inhibition, % at 8.6 µM; 370,000 tested, 0.7% active; AID 686940, 2013;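 active means inhibition above a per-plate cutoff, mean inhibition of test wells between control levels plus 3 SD, cut at about 38% in these data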;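 further: cells cotransfected with COUP-TFII expression vector driving the NGFI-A reporter; 0% = median of COUP-TF2 test wells and 100% = reporter-only cells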
# GalR3 antagonist: GalR3 antagonists in HEK293 cells, primary screen, cell-based, fluorescence readout; Galanin receptor type 3 (Homo sapiens), O60755; HEK293 GalR3-CNG cAMP membrane potential fluorescence; galR3 body fused to GalR1 C-terminus; inhibition, % at 3 µM; 360,000 tested, 0.44% active;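 active means inhibition above the screen-wide average plus 3 SD, cut at about 13% in these data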;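 further: forskolin and galanin both at EC90 stimulate the cells; cAMP rise reported by CNG channel membrane potential dye signal; 0% = forskolin plus galanin with DMSO and 100% = forskolin alone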
# NR2E3 ag-1: inhibitors of NR2E3-RetCOR corepressor binding, primary screen, NR2E3 agonist project, biochemical, TR-FRET, GST-NR2E3, biotin-RetCOR; inhibition of corepressor binding, % at 4.78 µM; 1536-well; 320,000 tested, 0.12% active; Photoreceptor-specific nuclear receptor (Homo sapiens), Q9Y5X4;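 active means percent inhibition above the cutoff of mean plus 3 SD of all tested compounds, set per screening campaign, cut at about 20% in these data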;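 further: 0% = DMSO wells and 100% = biotin wells as full block of FRET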
#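 Test system – NR2E3–RetCOR corepressor complex · Quantity – NR2E3 fusion 1.35 nM · Buffer or medium – Tris pH 7.5 · Incubation – Compound–protein incubation for 5 h at 4 °C · Technique – TR-FRET, Eu(K)-anti-GST donor, streptavidin-D2 acceptor, ex 340, em 617/671 nm · Evaluation – percent inhibition of 671/617 nm emission ratio versus biotin and DMSO controls · Plate – 1536-well format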
# CHT PAM: CHT positive allosteric modulators, primary screen, cell-based, membrane potential dye, choline EC20 | CHT-expressing cells; active compounds read high; LV-AA mutant CHT in HEK293 cells | 310,000 tested, 0.49% active | B-score at 10 µM | High affinity choline transporter 1 (Homo sapiens), Q9GZV3 | AID 488977, 2010;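 active means initial fluorescence not abnormally high and integrated response B-score, plate-corrected, over 3 SD above library mean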
# Target sequence (Q9GZV3 whole entry, looked up): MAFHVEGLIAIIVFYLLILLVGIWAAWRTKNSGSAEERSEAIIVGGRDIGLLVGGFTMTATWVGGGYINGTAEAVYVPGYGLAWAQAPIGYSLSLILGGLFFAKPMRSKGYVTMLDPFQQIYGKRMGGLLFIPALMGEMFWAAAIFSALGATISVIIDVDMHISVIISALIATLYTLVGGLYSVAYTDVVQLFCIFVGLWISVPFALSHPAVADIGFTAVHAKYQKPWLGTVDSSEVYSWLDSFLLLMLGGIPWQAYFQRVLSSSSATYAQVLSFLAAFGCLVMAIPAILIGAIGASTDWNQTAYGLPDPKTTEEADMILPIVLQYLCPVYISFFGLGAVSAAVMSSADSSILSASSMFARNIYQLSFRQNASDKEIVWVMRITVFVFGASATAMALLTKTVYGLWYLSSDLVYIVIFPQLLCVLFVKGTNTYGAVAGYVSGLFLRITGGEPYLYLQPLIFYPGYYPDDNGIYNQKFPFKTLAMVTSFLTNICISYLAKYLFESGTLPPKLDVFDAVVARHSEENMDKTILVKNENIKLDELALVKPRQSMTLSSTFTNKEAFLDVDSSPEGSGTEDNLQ
# NR2E3 ag-2: NR2E3 agonists in two-hybrid cells, primary screen, cell-based, luminescence, CHO-S, Gal4-NCOR/VP16-NR2E3. Photoreceptor-specific nuclear receptor (Homo sapiens), Q9Y5X4. inhibition of corepressor binding, % at 3.98 µM. luciferase. 360,000 tested, 0.35% active;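 active means inhibition above the mean of all tested compounds plus 3 SD, cut at about 70% in these data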;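 further: 0% = DMSO with NR2E3 transfected cells and 100% = cells lacking NR2E3 construct; higher means lower luciferase signal from less NR2E3 corepressor binding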
# CHT inh: inhibitors of human choline transporter CHT | 310,000 tested, 0.86% active | CHT-expressing cells, membrane potential dye, choline response; active compounds read low | AID 488975, 2010 | B-score at 10 µM | High affinity choline transporter 1 (Homo sapiens), Q9GZV3;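 active means B-score over 3 SD under the library average, and starting fluorescence ratio not unusually high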;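 further: choline stimulus applied at its EC90 after an EC20 pre-addition; B-score computed on integrated fluorescence ratio after choline addition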
# CHT block conf: CHT inhibitors, confirmation, cell-based, membrane potential dye, duplicate; shares compounds with CHT inh; CHT-expressing cells, choline membrane potential dye; LV-to-AA substituted CHT, HEK293 cells; CHT activity remaining % of control (active compounds read low), % at 10 µM; 2,400 tested, 70% active; AID 493221, 2011;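 active means choline transporter activity left, mean of duplicates at 10 µM, below buffer-only control mean minus 3 SD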;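 further: depolarization triggered by choline at its EC90 following an EC20 pre-addition; 0% = hemicholinium-3 full block and 100% = buffer-only control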
# HEK293 MPD ctr: membrane potential effects in parental HEK293, counter-screen for CHT inhibitor project, cell-based, membrane potential dye; shares compounds with CHT inh; choline response; active = decrease or increase beyond buffer ±3SD; membrane potential ratio readout (active if shifted either direction beyond buffer ±3SD; no single direction) at 10 µM; 2,400 tested, 4% active; AID 493222, 2011;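 further: parental cells lack the transporter so any hit is non-specific; ratio is peak minus trough fluorescence over baseline after EC90 choline challenge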
# The depositor's hits bear a star; i = inactive; nt = no result shown. Rows were chosen to be rich in hits. Some 2.3% of all compounds tested hit in one or more screens of this group.
SMILES,NR2F2 inh,GalR3 antagonist,NR2E3 ag-1,CHT PAM,NR2E3 ag-2,CHT inh,CHT block conf,HEK293 MPD ctr
CCN(Cc1ccccc1)S(=O)(=O)c1cc(C(=O)NC2CCCCCC2)ccc1OC,5,-7,1,i,-20,-5.1*,50%*,i
Cc1ccc(CNC2CCC23CCC(c2ccccc2)CC3)o1 (stereo not given),16,nt,nt,nt,nt,nt,nt,nt
CCOC(=O)N1CCN(C(=O)C[C@H]2C[C@@]3(C(=O)OC)C(=C[C@H](COCc4ccccc4)O[C@@H]3C)N(Cc3ccco3)C2=O)CC1,15,nt,nt,nt,nt,nt,nt,nt
COC(=O)C1CN(Cc2cn(Cc3ccc(F)cc3)nn2)CCS(=O)(=O)N1Cc1ccc(F)cc1 (stereo not given),2,nt,nt,nt,nt,nt,nt,nt
Cc1noc(C)c1COc1ccccc1C(=O)N(C)Cc1ccc(F)cc1,-9,-4,nt,nt,-1,nt,nt,nt
O=C(c1cccc(NS(=O)(=O)c2cccc(C(F)(F)F)c2)c1)N1CCOCC1,-3,-4,3,i,12,i,nt,nt
CCCCn1c(CN2CCN(c3ccccc3)CC2)nc2c1c(=O)n(C)c(=O)n2C,nt,nt,-2,i,22,-9.6*,-42%*,i
c1ccc(OCCCCn2cnc3ccccc32)cc1,7,-5,1,i,19,i,nt,nt
O=C(Nc1nc2ncccn2c1-c1ccc(F)cc1)C1CC1,-4,nt,nt,nt,nt,nt,nt,nt
Cc1noc(C)c1CSc1nc2ccccc2n1CCc1ccccc1,-4,-4,-1,i,-6,-5*,i,i
Cc1cc(N(CCO)CCO)ccc1N=Nc1cc(F)ccc1F,-35,-6,-1,i,-53,-5.4*,56%*,i
CCC(C)CNC(=O)CSc1nnc(-c2cccnc2)n1C1CCCCC1 (stereo not given),-6,nt,nt,nt,nt,nt,nt,nt
Cc1ccc(C(=O)N2CCC(Oc3cccnc3)CC2)c(C)c1,-1,nt,nt,nt,nt,nt,nt,nt
COc1ccccc1CNS(=O)(=O)c1ccc(S(=O)(=O)NC2CC2)cc1,-5,1,1,i,-49,i,nt,nt
Cc1cc(NC(=O)CCC(=O)N(Cc2ccccc2)C2(C(=O)NC3CCCCC3)CCCC2)no1,1,-2,3,i,-31,-5.6*,i,i
c1ccc(Cn2c(CNc3nc4ccccc4n3CCN3CCCCC3)nc3ccccc32)cc1,13,-9,7,i,13,i,nt,nt
Cn1c(=O)cc(N2CCN(C(=O)c3ccco3)CC2)[nH]c1=O,-9,nt,1,i,12,i,nt,nt
Cc1cc(C)cc(OC(C)C(=O)Nc2ccc(S(=O)(=O)Nc3cc(C)nc(C)n3)cc2)c1 (stereo not given),nt,nt,-1,i,-10,-6*,40%*,i
CCCn1c(C(=O)OC)cc2c1ccn2-c1ccc(F)cc1,-8,-3,2,i,-26,i,nt,nt
O=[N+]([O-])c1cc(C(F)(F)F)cc([N+](=O)[O-])c1NN=C1CCCCC1,-8,-3,0,i,-3,i,nt,nt
CCCCC[C@H](O)/C=C/[C@@H]1[C@@H](C/C=C\CCCC(=O)O)[C@@H](O)C[C@H]1O,-24,nt,-3,i,-5,-5.9*,33%*,i
COc1ccc(CN(CC#Cc2ccccc2)Cc2ccccc2)c(OC)c1,-21,nt,nt,nt,nt,nt,nt,nt
CC(C)n1c(O)c(N=NC(=O)CNC(=O)Cc2ccc(Cl)cc2)c2ccccc21,2,-8,-1,i,-13,-8*,36%*,i
COc1ccc(CNC(=O)O[C@H]2CC[C@@]34CCCN3C(=O)CCC[C@H]4C2)cc1OC,-15,nt,nt,nt,nt,nt,nt,nt
O=C(Nc1ccc(S(=O)(=O)N2CCOCC2)cc1)c1cc([N+](=O)[O-])ccc1Cl,8,1,4,i,6,i,nt,nt
SMILES,NR2F2 inh,GalR3 antagonist,NR2E3 ag-1,CHT PAM,NR2E3 ag-2,CHT inh,CHT block conf,HEK293 MPD ctr
c1ccc(Cn2ccnc2SCc2nnc(-c3ccccc3)o2)cc1,-8,2,3,i,-4,-6.1*,63%*,i
O=C(CCCSc1nc2ccccc2[nH]1)N1CCN(c2ccccc2)CC1,7,-6,7,i,-5,-5*,58%*,i
Cc1ccc(SC(CC(=O)c2ccc(F)cc2)C(=O)O)cc1 (stereo not given),5,-7,-3,i,5,i,nt,nt
COC(=O)CSc1nnc(-c2ccc(NS(=O)(=O)c3ccccc3)cc2)o1,-10,-8,2,i,-38,-5.9*,39%*,i
CCN1CCN(c2cc(C)c3cc(NC(=S)N4CCCCC4)ccc3n2)CC1,-7,-1,4,i,6,-6.7*,47%*,i
Cc1ccc(Nc2c3c(nc4ncnn24)CC(C)CC3)cc1 (stereo not given),-4,-4,-2,i,10,-5.8*,i,i
COc1ccccc1C(=O)NC(=S)NNC(=O)c1sc2ccccc2c1Cl,9,3,-3,i,-20,-7*,58%*,i
CCCCCn1c(CN2CCN(c3cccc(Cl)c3)CC2)nc2c1c(=O)n(C)c(=O)n2C,5,-5,2,i,3,i,nt,nt
CN1CCCN(c2ncnc3scc(-c4ccc(F)cc4)c23)CC1,1,-2,4,i,-22,-10*,24%*,i
Cc1[nH]c2ccccc2c1N=Nc1c(C)n(C)n(-c2ccccc2)c1=O,16,-6,2,i,5,-13*,i,i
COC(=O)[C@]12C[C@H](CC(=O)N3CCOCC3)C(=O)N(CCc3ccc(OC)c(OC)c3)C1=C[C@H](C(C)C)O[C@@H]2C1CC1,16,nt,nt,nt,nt,nt,nt,nt
CCn1c(SCC(=O)N=Nc2c(O)[nH]c3ccccc23)nc2ccccc21,-2,-2,3,i,-5,-7*,54%*,i
CCOC(=O)c1sc2nc(CN3CCCCC3)nc(Cl)c2c1C,nt,nt,2,i,0,i,nt,nt
Cc1cc(/C=N/NC(=O)C(=O)NCc2ccccn2)c(C)n1-c1ccccc1,-20,-4,0,i,-7,-7*,34%*,i
O=C(NNC1=C(C(=O)C(F)(F)F)CCC1)c1ccccc1O,-15,-3,2,i,-57,-6.5*,31%*,i
